According to ChEMBL document CHEMBL1137800, “Evaluation of marine sponge metabolites for cytotoxicity and signal transduction activity” (J Nat Prod, 1993):
≈ marks a conversion by molar mass, not a printed value. Calls of active or inactive are those of the source. No cut-off for these calls is given here.

Columns and labels:
[1] = test system: P388; experiment: Cytotoxicity against mouse P388 cells after 48 hrs by MTT assay; format: functional, cell-based; details: P388, 48 h
In short: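 P-388 cells seeded at 1×10^5 cells/ml in RPMI 1640 with 10% horse serum and gentamicin (50 μg/ml). Exposed 48 h at 37° to compound at 10.0, 1.0, 0.10 or 0.010 μg/ml; MeOH vehicle evaporated under vacuum. MTT added for 90 min, formazan dissolved in acidified iPrOH, A570 read. IC50 from linear regression of logit-transformed absorbance relative to drug-free wells.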

[2] = test system: HT-29; experiment: Cytotoxicity against human HT-29 cells after 48 hrs by MTT assay; format: functional, cell-based; details: HT-29, 48 h
In short: (§1)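 A549 and HT-29 cells grown in RPMI 1640 with 10% horse serum and exposed at 37° in gentamicin-containing medium, with MeOH vehicle evaporated. Exposure ran 48 h […] before MTT was added for 90 min. Formazan dissolved in acidified iPrOH and A570 read. IC50 from logit-regression of absorbance versus drug-free wells; 5-fluorouracil and adriamycin included as controls.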

[3] = test system: A549; experiment: Cytotoxicity against human A549 cells after 48 hrs by MTT assay; format: functional, cell-based; details: A549, 48 h; in short: as §1
[4] = test system: A549; experiment: Antitumor activity against human A549 cells xenografted in mouse at 0.3 mg/kg relative to control; format: functional
[5] = test system: M19-MEL; experiment: Cytotoxicity against human M19-MEL cells; format: functional; details: read-out: Log10LC50 (converted)
[6] = organism: Mus musculus; experiment: Induction of PKC-mediated mouse EL-4.IL-2 cells adherence by MTT assay
In short: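 EL-4.IL-2 cells (2.5×10^5/well) in RPMI 1640 with 10% FCS and 2-mercaptoethanol, incubated 1 h at 37° with compound in triplicate, without PMA and also with 16 nM PMA (final), EtOH ≤1.25%. Non-adherent cells removed by four shaking washes. Adherent cells quantified by MTT (4 h) with iPrOH solubilisation at 570 nm. Parallel unwashed plate monitored cytotoxicity.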

[7] = Cytotoxicity against mouse EL-4.IL-2 cells after 3 to 4 days by Trypan blue exclusion test; format: functional, cell-based
[8] = test system: SK-MEL-5; experiment: Cytotoxicity against human SK-MEL-5 cells; format: functional; details: read-out: Log10LC50 (converted)
[9] = test system: Malme-3M; experiment: Cytotoxicity against human MALME-3M cells; format: functional; details: read-out: Log10LC50 (converted)
[10] = organism: Mus musculus; experiment: Inhibition of PKC-mediated mouse EL-4.IL-2 cells adherence by MTT assay
In short: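 Mouse EL-4.IL-2 cells (2.5×10^5/well, within 15 passages of frozen stock) incubated 1 h at 37° with compounds in triplicate, with PMA (16 nM final) or without PMA; final EtOH ≤1.25%. Four shaker wash cycles. Adherent cells read by MTT, 4 h at 37°, formazan dissolved in iPrOH, A570. A parallel unwashed plate without PMA monitored cytotoxicity. Adherence inhibitor: blocks PMA-induced adherence, induces none alone, not cytotoxic.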

[11] = test system: Mus musculus; experiment: Toxicity in human A549 cells xenografted mouse at 0.3 mg/kg; format: organism-based; design: dose 0.3 mg/kg; details: in vivo

Structure (SMILES): O[C@]12C=C(c3nccc4c3[nH]c3ccccc34)[C@@H]3CCN(CCCC/C=C\CC1)C[C@@]31C[C@@H]3/C=C\CCCCN3[C@H]12 [MANZAMINE A]
- IC50 [1]: 2.4 µg/mL (≈ 4.37 µM)
- IC50 [2]: 0.8 µg/mL (≈ 1.46 µM)
- IC50 [3]: 1.3 µg/mL (≈ 2.37 µM)

Structure (SMILES): CSc1c2c3c(n1C)C(=O)C(=O)C(Cl)=C3NCC2 [BATZELLINE A]
- Activity [4]: inactive
- CC50 [5]: 6.61 µM
- Activity [6]: Active
- IC50 [7]: 22.9 µg/mL (≈ 81 µM)
- CC50 [8]: 6.61 µM
- IC50 [1]: 5.3 µg/mL (≈ 18.7 µM)
- CC50 [9]: 15.5 µM
- IC50 [2]: 2.8 µg/mL (≈ 9.9 µM)
- IC50 [3]: 0.7 µg/mL (≈ 2.48 µM)

Structure (SMILES): CC1=CC(=O)[C@]2(C)CC[C@H]([C@H](C)CC(=O)CC(C)C)[C@H]2CC1 [REISWIGIN A]
- IC50 [1]: 8.5 µg/mL (≈ 27.9 µM)
- IC50 [2]: 6 µg/mL (≈ 19.7 µM)
- IC50 [3]: 7.2 µg/mL (≈ 23.6 µM)

Structure (SMILES): O=C1C[C@H]2S[C@H]3C[C@]2(C=C1Br)C1=C(N3)C(=O)c2[nH]cc3c2C1=NCC3 [DISCORHABDINE A]
- Activity [6]: Active
- IC50 [7]: 4.8 µg/mL (≈ 11.5 µM)
- IC50 [1]: 0.1 µg/mL (≈ 0.24 µM)
- IC50 [2]: 0.01 µg/mL (≈ 0.024 µM)
- IC50 [3]: 0.04 µg/mL (≈ 0.0961 µM)

Structure (SMILES): CC[C@H](C)[C@H]1C(=O)NCCC(=O)N[C@H]([C@@H](C)CC)C(=O)N(C)[C@@H](C(C)C)C(=O)N(C)[C@@H](C)C(=O)NCCC(=O)N[C@H](CC(C)C)C(=O)N(C)[C@H]([C@@H](C)CC)C(=O)O[C@H](C)[C@H](NC(=O)[C@@H](CC(C)C)N(C)C(=O)[C@@H](NC(=O)COC)C(C)C)C(=O)NCCC(=O)N[C@H](CC(C)C)C(=O)N1C [THEONELLAMINE B]
- IC50 [1]: > 20 µg/mL
- IC50 [2]: 5.1 µg/mL (≈ 3.63 µM)
- IC50 [3]: 5.3 µg/mL (≈ 3.77 µM)

Structure (SMILES): C1=C\CC[C@]23CN4CCCC/C=C\CC[C@@]5(O[C@H]5[C@@H](c5nccc6c5[nH]c5ccccc56)[C@@H]2CC4)[C@@H]3NCCCC/1 [MANZAMINE B]
- IC50 [1]: 6.6 µg/mL (≈ 12 µM)
- IC50 [2]: 1.6 µg/mL (≈ 2.9 µM)
- IC50 [3]: 4.5 µg/mL (≈ 8.17 µM)

Structure (SMILES): COC1=Cc2ccnc3ccnc(c23)C1=O [DEMETHYLOXY-AAPTAMINE]
- Activity [6]: Active
- IC50 [7]: < 0.05 µg/mL
- IC50 [1]: 1.6 µg/mL (≈ 7.54 µM)
- IC50 [2]: 1.5 µg/mL (≈ 7.07 µM)
- IC50 [3]: 5.2 µg/mL (≈ 24.5 µM)

Structure (SMILES): [C-]#[N+]C(C)(C)C[C@@H]1C[C@H](C)[C@H]2CC[C@H](C)[C@@]3([N+]#[C-])CCC(=C)[C@@H]1[C@H]23 [DIISOCYANOAMPHILECTENE]
- IC50 [1]: 0.7 µg/mL (≈ 2.16 µM)
- IC50 [2]: 1.2 µg/mL (≈ 3.7 µM)
- IC50 [3]: 13 µg/mL (≈ 40.1 µM)

Structure (SMILES): C1=C\CCCCN(CCc2nccc3c2[nH]c2ccccc23)CCCC/1 [MANZAMINE C]
- Activity [6]: Active
- IC50 [7]: 12 µg/mL (≈ 34.5 µM)
- IC50 [1]: 2.6 µg/mL (≈ 7.48 µM)
- IC50 [2]: 1.5 µg/mL (≈ 4.32 µM)
- IC50 [3]: 3.5 µg/mL (≈ 10.1 µM)

Structure (SMILES): CN(C)CCc1c2ncsc2c2c3c(c4ccccc4nc13)C=CN2C [DERCITIN]
- Activity [10]: Active
- IC50 [7]: < 6 µg/mL
- IC50 [1]: 0.2 µg/mL (≈ 0.555 µM)
- IC50 [2]: 0.02 µg/mL (≈ 0.0555 µM)
- IC50 [3]: 0.07 µg/mL (≈ 0.194 µM)

Structure (SMILES): CC1(C)CCC[C@]2(C)[C@H]3C=C4C=C(O)C(=O)C=C4O[C@@]3(C)CC[C@@H]12 [PUUPEHENONE]
- IC50 [1]: 1.3 µg/mL (≈ 3.96 µM)
- IC50 [2]: 0.2 µg/mL (≈ 0.609 µM)
- IC50 [3]: 0.4 µg/mL (≈ 1.22 µM)

Structure (SMILES): C/C1=C/C(=O)O[C@@H]2C[C@@H](CC[C@H](C)/C=C\C=C\CC1)O[C@@](O)([C@@H]1CSC(=O)N1)C2 [LATRUNCULIN A]
- Activity [10]: Active
- T/C [4]: 146%
- Activity [11]: Non-toxic
- IC50 [7]: 0.1 µg/mL (≈ 0.237 µM)
- IC50 [1]: 4.1 µg/mL (≈ 9.73 µM)
- IC50 [2]: 0.06 µg/mL (≈ 0.142 µM)
- IC50 [3]: 0.06 µg/mL (≈ 0.142 µM)

Structure (SMILES): CO[C@H]([C@H](C)/C=C/N(C)C=O)[C@@H](C)C(=O)CC[C@H](C)[C@H](C[C@@H]1OC(=O)C[C@@H](OC(N)=O)C[C@H](C)C[C@H](O)[C@H](C)[C@@H](OC)c2coc(n2)-c2coc(n2)-c2coc(n2)/C=C/C[C@H](OC)[C@H]1C)OC [KABIRAMIDE C]
- Activity [6]: Active
- IC50 [7]: 0.3 µg/mL (≈ 0.318 µM)
- IC50 [1]: 0.3 µg/mL (≈ 0.318 µM)
- IC50 [3]: 0.8 µg/mL (≈ 0.849 µM)

Structure (SMILES): [C-]#[N+][C@@]12CCC(=C)[C@H]3[C@H](CC(C)(C)NC=O)C[C@H](C)[C@@H](CC[C@@H]1C)[C@@H]32
- Activity [6]: Active
- IC50 [7]: 2.9 µg/mL (≈ 8.47 µM)
- IC50 [1]: 4.2 µg/mL (≈ 12.3 µM)
- IC50 [2]: 3.5 µg/mL (≈ 10.2 µM)
- IC50 [3]: 5.3 µg/mL (≈ 15.5 µM)

Structure (SMILES): CCCCCCCCCCCCCCCC[C@@]1(OC)C=C[C@@H](CC(=O)OC)OO1 [CHONDRILLIN]
- Activity [4]: inactive
- Activity [6]: Active
- IC50 [7]: 0.4 µg/mL (≈ 0.969 µM)
- IC50 [1]: 2.4 µg/mL (≈ 5.82 µM)
- IC50 [2]: 1.1 µg/mL (≈ 2.67 µM)
- IC50 [3]: 0.3 µg/mL (≈ 0.727 µM)

Structure (SMILES): C[C@H]1C[C@]2(O[C@H]3C[C@H]4[C@@H]5CC[C@H]6C[C@H](O)CC[C@]6(C)[C@H]5[C@@H](O)C[C@]4(C)[C@H]3[C@@]2(C)O)OC1(C)C [EPIHIPPURISTANOL]
- IC50 [1]: 0.5 µg/mL (≈ 1.08 µM)
- IC50 [2]: 0.05 µg/mL (≈ 0.108 µM)
- IC50 [3]: 0.04 µg/mL (≈ 0.0865 µM)

Structure (SMILES): Cn1cc2c3c1C(=O)C1=C(C3=NCC2)C2(C=C(Br)C(=O)C(Br)=C2)CCN1 [DISCORHABDIN]
- Activity [6]: Active
- IC50 [7]: 0.5 µg/mL (≈ 1.05 µM)
- IC50 [1]: 0.5 µg/mL (≈ 1.05 µM)
- IC50 [2]: 0.1 µg/mL (≈ 0.21 µM)
- IC50 [3]: 0.3 µg/mL (≈ 0.629 µM)

Structure (SMILES): O=C1c2nccc(O)c2-c2nc3ccccc3c3ccnc1c23 [MERIDINE]
- Activity [6]: Active
- IC50 [7]: 8.8 µg/mL (≈ 29.4 µM)
- IC50 [1]: 2 µg/mL (≈ 6.68 µM)
- IC50 [2]: 0.2 µg/mL (≈ 0.668 µM)
- IC50 [3]: 4.5 µg/mL (≈ 15 µM)

Structure (SMILES): C[C@H]1CC[C@H]2C(C)(C)CCC[C@]23Oc2ccc(O)cc2C[C@]13C [AUREOL]
- Activity [10]: Active
- IC50 [7]: 9.9 µg/mL (≈ 31.5 µM)
- IC50 [1]: > 20 µg/mL
- IC50 [2]: 4.7 µg/mL (≈ 14.9 µM)
- IC50 [3]: 4.3 µg/mL (≈ 13.7 µM)
